Active and inactive are the calls of the source. No cut-off for these calls is given here.
Assays:
Mus musculus = experiment: In vivo induction of STAT3 degradation in SCID mouse xenografted with human SU-DHL-1 cells assessed as reduction in phosphorylated STAT3 level in tumor tissue at 50 mg/kg, iv measured after 24 hrs by immunoblotting analysis; format: functional, organism-based
How it was run: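 SCID mice bearing MOLM-16 or SU-DHL-1 xenografts given a single iv dose of 50 mg/kg or dosing vehicle. Tumor lysates immunoblotted for p-STAT3 Y705 and total STAT3 at time points up to 48 h (MOLM-16) and 24 h (SU-DHL-1).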

[1] = target: T1, Signal transducer and activator of transcription 6 (Homo sapiens, UniProt P42226); experiment: Binding affinity to human recombinant STAT6 assessed as dissociation constant incubated for 15 mins by biolayer interferometry
T1 sequence (P42226 whole entry): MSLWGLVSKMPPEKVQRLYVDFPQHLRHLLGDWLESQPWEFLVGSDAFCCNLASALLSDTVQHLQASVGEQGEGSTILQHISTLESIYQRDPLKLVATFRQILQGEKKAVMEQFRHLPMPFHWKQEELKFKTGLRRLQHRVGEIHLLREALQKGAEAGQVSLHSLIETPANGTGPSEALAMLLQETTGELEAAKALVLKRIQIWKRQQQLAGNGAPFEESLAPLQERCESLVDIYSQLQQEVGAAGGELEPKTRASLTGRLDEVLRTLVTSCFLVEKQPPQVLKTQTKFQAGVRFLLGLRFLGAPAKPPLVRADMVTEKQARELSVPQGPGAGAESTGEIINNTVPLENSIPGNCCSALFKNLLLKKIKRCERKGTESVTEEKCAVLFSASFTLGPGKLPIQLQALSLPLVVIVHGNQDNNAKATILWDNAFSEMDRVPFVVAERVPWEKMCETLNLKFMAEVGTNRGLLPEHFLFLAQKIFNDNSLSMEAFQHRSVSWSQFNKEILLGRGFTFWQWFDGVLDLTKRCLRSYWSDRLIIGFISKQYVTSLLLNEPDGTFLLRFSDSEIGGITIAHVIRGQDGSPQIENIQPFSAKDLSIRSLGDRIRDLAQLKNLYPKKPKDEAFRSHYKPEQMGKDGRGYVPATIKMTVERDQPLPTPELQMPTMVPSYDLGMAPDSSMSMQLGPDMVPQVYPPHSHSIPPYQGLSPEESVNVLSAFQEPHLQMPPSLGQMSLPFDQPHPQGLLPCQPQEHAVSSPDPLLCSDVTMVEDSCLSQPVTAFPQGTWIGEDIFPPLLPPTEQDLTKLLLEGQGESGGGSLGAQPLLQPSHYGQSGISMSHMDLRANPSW
How it was run: (§1)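 Biolayer interferometry with recombinant human STAT1, STAT2, STAT3, STAT4, STAT5A, STAT5B or STAT6 proteins containing their SH2 domain. Compound run in 2× serial dilutions from 200 nM. Kd taken from steady-state fitting of equilibrium responses against concentration using a 1:1 binding model.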

[2] = target: Signal transducer and activator of transcription 3 (Homo sapiens, UniProt P40763); experiment: Induction of STAT3 degradation in human MOLM-16 cells assessed as decrease in STAT3 level at 10 uM incubated for 4 hrs by proteomic analysis; format: cell-based; conditions: MOLM16
Sequence of Signal transducer and activator of transcription 3 (P40763 whole entry): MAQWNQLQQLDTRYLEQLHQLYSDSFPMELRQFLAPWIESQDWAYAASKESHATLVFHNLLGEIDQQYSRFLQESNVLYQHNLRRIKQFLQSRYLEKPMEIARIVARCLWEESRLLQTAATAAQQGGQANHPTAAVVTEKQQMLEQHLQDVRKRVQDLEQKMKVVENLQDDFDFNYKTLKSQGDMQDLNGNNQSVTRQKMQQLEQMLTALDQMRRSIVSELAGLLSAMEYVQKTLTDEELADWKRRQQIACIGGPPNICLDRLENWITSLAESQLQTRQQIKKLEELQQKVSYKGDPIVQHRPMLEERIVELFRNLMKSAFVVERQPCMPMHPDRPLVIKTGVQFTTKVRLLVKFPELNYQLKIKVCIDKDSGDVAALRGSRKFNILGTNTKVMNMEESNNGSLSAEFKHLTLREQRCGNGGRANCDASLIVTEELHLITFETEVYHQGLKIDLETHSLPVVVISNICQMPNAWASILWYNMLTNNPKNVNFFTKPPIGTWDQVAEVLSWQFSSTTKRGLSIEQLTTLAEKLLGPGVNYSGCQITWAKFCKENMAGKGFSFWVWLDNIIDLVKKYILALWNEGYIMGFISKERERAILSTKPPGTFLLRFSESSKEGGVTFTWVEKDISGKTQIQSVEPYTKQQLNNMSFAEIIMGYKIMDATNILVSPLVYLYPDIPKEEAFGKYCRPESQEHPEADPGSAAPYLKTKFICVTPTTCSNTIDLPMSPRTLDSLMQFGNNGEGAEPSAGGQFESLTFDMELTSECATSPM
How it was run: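 MOLM-16 cells treated with 1 or 10 μM for 4 h. Protein levels measured by quantitative proteomics across more than 7000 proteins.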

[3] = target: T2, Signal transducer and activator of transcription 5B (Homo sapiens, UniProt P51692); experiment: Binding affinity to human recombinant STAT5B assessed as dissociation constant incubated for 15 mins by biolayer interferometry; how it was run: as §1
T2 sequence (P51692 whole entry): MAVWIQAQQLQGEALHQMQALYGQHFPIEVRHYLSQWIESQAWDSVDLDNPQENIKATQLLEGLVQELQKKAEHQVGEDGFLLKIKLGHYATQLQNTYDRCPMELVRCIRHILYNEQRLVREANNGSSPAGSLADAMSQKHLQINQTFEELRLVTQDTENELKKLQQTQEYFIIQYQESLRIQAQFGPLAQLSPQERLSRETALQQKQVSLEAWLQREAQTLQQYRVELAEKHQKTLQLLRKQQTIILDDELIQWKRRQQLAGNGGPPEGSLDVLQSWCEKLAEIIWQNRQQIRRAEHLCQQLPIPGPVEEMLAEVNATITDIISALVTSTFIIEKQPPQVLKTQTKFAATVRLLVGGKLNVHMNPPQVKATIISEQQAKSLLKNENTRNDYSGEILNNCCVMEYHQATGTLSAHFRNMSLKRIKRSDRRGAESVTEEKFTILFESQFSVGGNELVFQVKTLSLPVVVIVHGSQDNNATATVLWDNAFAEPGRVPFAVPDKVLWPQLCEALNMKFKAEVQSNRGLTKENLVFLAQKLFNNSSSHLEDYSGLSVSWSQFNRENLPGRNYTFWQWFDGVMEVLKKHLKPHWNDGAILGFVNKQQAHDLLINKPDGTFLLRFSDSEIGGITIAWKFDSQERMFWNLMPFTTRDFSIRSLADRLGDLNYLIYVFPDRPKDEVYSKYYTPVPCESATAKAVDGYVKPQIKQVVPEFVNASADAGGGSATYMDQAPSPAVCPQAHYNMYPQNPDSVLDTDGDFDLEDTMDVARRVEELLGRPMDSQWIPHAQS

[4] = target: Protein cereblon/Signal transducer and activator of transcription 1-alpha/beta (Homo sapiens) (UniProt P42224+Q96SW2); experiment: In vivo protac activity at CRBN/STAT1 degradation in SCID mouse xenografted with human MOLM16 cells assessed as reduction in STAT1 in tumor tissue at 50 mg/kg, iv measured after 24 hrs by immunoblotting analysis; format: functional, organism-based
How it was run: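 SCID mice bearing MOLM-16 tumors given a single iv dose of 50 mg/kg or dosing vehicle. Tumor lysates immunoblotted for STAT3, STAT1 and STAT6 at time points from 1 h to at least 24 h.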

[5] = Drug uptake in SCID mouse xenografted with human MOLM16 cells assessed as (2-(((5S,8S,10aR)-8-(((S)-5-amino-1-(benzhydrylamino)-1,5-dioxopentan-2-yl)carbamoyl)-3-(8-(2-(2,6-dioxopiperidin-3-yl)-1-oxoisoindolin-4-yl)oct-7-yno yl)-6-oxodecahydropyrrolo[1,2-a][1,5]diazocin-5-yl)carbamoyl)-1H-indole-5-carbonyl)phosphonic acid level in tumor tissue at 50 mg/kg, iv measured after 6 hrs by LC-MS/MS; format: ADME, organism-based; conditions: in vivo
How it was run: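 SCID mice bearing MOLM-16 xenografts given a single iv dose of 50 mg/kg. Concentrations of parent and hydrolysis product measured in plasma (ng/mL) and tumor tissue (ng/g) at 1, 6 and 24 h.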

[6] = target: Protein cereblon/Signal transducer and activator of transcription 6 (Homo sapiens) (UniProt P42226+Q96SW2); experiment: Protac activity at CRBN/STAT6 in human SUP-M2 cells assessed as STAT6 degradation at 0.25 to 100 uM incubated for 4 hrs by Western blot analysis; format: cell-based; conditions: SUPM2, dose 0.25-100 µM
Sequence of Protein cereblon/Signal transducer and activator of transcription 6 (Homo sapiens) (Q96SW2 whole entry partner, one chain of several): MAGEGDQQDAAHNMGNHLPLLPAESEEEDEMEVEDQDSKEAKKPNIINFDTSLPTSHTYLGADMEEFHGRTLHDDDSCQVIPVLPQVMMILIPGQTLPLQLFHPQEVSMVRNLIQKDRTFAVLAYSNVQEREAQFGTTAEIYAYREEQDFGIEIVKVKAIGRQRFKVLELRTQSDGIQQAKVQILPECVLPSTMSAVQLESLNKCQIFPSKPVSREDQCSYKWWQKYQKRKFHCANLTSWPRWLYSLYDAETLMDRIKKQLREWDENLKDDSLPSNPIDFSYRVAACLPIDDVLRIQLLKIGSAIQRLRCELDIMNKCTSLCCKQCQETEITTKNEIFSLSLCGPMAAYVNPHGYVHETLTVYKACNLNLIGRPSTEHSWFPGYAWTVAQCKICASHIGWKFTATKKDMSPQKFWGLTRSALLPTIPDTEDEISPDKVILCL

| Compound | Activity (Mus musculus) | Kd [1] | Activity [2] | Kd [3] | Activity [4] | Drug uptake [5] | Activity [6] |
| --- | --- | --- | --- | --- | --- | --- | --- |
| NC(=O)CC[C@H](NC(=O)[C@@H]1CC[C@@H]2CCN(C(=O)CCCCCC#Cc3cccc4c3CN(C3CCC(=O)NC3=O)C4=O)C[C@H](NC(=O)c3cc4cc(C(=O)P(=O)(O)O)ccc4[nH]3)C(=O)N21)C(=O)NC(c1ccccc1)c1ccccc1 (some centres not stated) | Active | > 10 nM | Active | > 10 nM | – | – | – |
| NC(=O)CC[C@H](NC(=O)[C@@H]1CC[C@@H]2CCN(C(=O)CCCCCC#Cc3cccc4c3CN(C3CCC(=O)NC3=O)C4=O)C[C@H](NC(=O)c3cc4cc(C(F)(F)P(=O)(O)O)ccc4[nH]3)C(=O)N21)C(=O)NC(c1ccccc1)c1ccccc1 (some centres not stated) | – | – | – | – | inactive | 1750 ng/g | inactive |
